One data set has as its system Trypanosoma cruzi. Format: functional. To be noted: C2C12, 72 h, read-out: LD50 (the source's name).
A further data set deals with Cruzipain (Trypanosoma cruzi, UniProt P25779). The data set can be described thus: Inhibition of recombinant Trypanosoma cruzi Cruzain expressed in Pichia pastoris using Z-Phe-Arg-AMC substrate incubated for 30 mins by fluorescence based assay.
A short description of data set [1]: Cytotoxicity in mouse C2C12 cells assessed as reduction in cell viability incubated for 3 days. Format: cell-based. To be noted: read-out: LD50.
Data set [2] addresses Procathepsin L (Homo sapiens) (UniProt P07711). Briefly: Inhibition of human cathepsin L assessed as Kinact /Ki ratio using fluorogenic substrate cbz-FR-AMC monitored for 90 to 120 mins by spectrophotometry. A digest of the protocol:
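Continuous kinetic assay with 0.5 ng/mL final cathepsin L and 10 μM Z-FR-AMC, with DMSO below 6%. Inhibitors were a 3-fold, 11-point series from […] to 1.0 μM. Substrate and inhibitor were combined and enzyme was added to start the reaction. AMC release was read for 2 h and converted via an AMC standard curve. Progress curves were fitted to a six-parameter covalent inhibition model (k_inact, association/dissociation constants).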

For data set [3] the target is unchanged. Briefly: Reversible inhibition of human cathepsin L assessed as residual enzyme activity using fluorogenic substrate cbz-FR-AMC incubated for 30 mins followed by 100 fold dilution and measured after 1 hrs by spectrophotometry.
For data set [4] the target is unchanged. Briefly: Irreversible inhibition of human cathepsin L assessed as reduction in enzyme activity using fluorogenic substrate cbz-FR-AMC incubated for 30 mins followed by 100 fold dilution and measured after 2 hrs by spectrophotometry. A digest of the protocol:
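Preincubation-dilution: cathepsin L at 100-fold final assay concentration incubated 30 min with inhibitor at 10-fold its IC₅₀. Then diluted 100-fold into assay buffer with 10 μM Z-FR-AMC, giving standard enzyme level and 0.1× IC₅₀ inhibitor. AMC fluorescence read continuously in kinetic mode for 2 h and activity compared with vehicle control.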

Data set [5] shares this target. Briefly: Irreversible inhibition of human cathepsin L assessed as residual enzyme activity using fluorogenic substrate cbz-FR-AMC incubated for 30 mins followed by 100 fold dilution and measured after 2 hrs by spectrophotometry.
Data set [6] has the same target. Briefly: Irreversible inhibition of human cathepsin L assessed as residual enzyme activity using fluorogenic substrate cbz-FR-AMC incubated for 30 mins followed by 100 fold dilution and measured after 1 hrs by spectrophotometry.

Calls of active or inactive are those of the source. The calls are words filed in the database; no cut-off is given here.

Chain of Cruzipain (P25779 whole entry): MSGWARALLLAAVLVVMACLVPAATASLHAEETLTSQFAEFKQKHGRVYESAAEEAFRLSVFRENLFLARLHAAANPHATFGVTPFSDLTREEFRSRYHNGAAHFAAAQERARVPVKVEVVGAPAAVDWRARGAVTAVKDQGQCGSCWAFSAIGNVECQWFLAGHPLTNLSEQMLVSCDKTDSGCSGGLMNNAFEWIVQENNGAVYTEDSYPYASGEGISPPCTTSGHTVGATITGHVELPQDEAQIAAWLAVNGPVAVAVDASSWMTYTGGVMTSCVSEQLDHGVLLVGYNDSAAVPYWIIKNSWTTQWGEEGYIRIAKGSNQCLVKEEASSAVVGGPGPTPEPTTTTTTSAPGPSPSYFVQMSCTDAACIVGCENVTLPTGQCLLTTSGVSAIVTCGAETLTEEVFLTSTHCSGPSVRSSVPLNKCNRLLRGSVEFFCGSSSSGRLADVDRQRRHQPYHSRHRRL
Chain of Procathepsin L (Homo sapiens) (P07711 114-333 limits assumed): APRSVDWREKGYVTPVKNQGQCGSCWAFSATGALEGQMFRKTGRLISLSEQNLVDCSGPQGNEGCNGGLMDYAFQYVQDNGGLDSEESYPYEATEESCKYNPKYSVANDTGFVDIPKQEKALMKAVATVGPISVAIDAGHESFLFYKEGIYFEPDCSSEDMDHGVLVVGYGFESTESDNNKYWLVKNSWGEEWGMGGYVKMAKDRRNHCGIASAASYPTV

In the case of `CC[C@H](C)[C@@H](C(=O)O[C@@H](CC(C)C)C(=O)N[C@@H](CC(C)C)C(=O)N[C@H](/C=C/C(=O)N1C(=O)C=C(OC)[C@@H]1C)Cc1ccccc1)N(C)C`, the LC50 with Trypanosoma cruzi is 35.8 nM. For the same compound, the IC50 – broadly, the concentration at which inhibition is half-maximal – on Cruzipain came to 0.84 nM. The CC50 at 72 h in data set [1] is over 10000 nM.

With `CC[C@H](C)[C@@H](C(=O)O[C@@H](CC(C)C)C(=O)N[C@@H](CC(C)C)C(=O)N[C@@H](C)/C=C/C(=O)N1C(=O)C=C(OC)[C@@H]1CC(C)C)N(C)C`, the LC50 with Trypanosoma cruzi came to 5.1 nM. The Ratio in data set [2] is 2510 ×10³ /M/s. Also, the IC50 at Cruzipain was 0.49 nM. Besides, in data set [1], the CC50 at 72 h was over 10000 nM.

In the case of `COC1=CC(=O)N(C(=O)/C=C/[C@H](Cc2ccccc2)NC(=O)[C@H](CC(C)C)NC(=O)[C@H](CC(C)C)OC(=O)[C@H](C(C)C)N(C)C)[C@H]1CC(C)C`, in the data set with Trypanosoma cruzi, the LC50 came out at 16.4 nM. The Ratio in data set [2] came to 1780 ×10³ /M/s. In addition, the 50% inhibitory concentration (IC50) at Cruzipain came out at 0.25 nM. Further, in data set [1], the CC50 at 72 h is over 10000 nM.

As to `O=C(Cn1ccnc1[N+](=O)[O-])NCc1ccccc1` [BENZNIDAZOLE], the LC50 with Trypanosoma cruzi was found to be 1500 nM.

Take `COC1=CC(=O)N(C(=O)/C=C/[C@H](C)NC(=O)[C@H](CC(C)C)NC(=O)[C@H](CC(C)C)OC(=O)[C@H](C(C)C)N(C)C)[C@H]1C`: the LC50 in the data set with Trypanosoma cruzi was found to be 12.9 nM. In data set [2], the Ratio is 487 ×10³ /M/s. In addition, on Cruzipain, the half-maximal inhibitory concentration (IC50) was determined as 2.89 nM. Also, the CC50 at 72 h in data set [1] was over 10000 nM.

With `CC[C@H](C)[C@@H](C(=O)O[C@@H](CC(C)C)C(=O)N[C@@H](CC(C)C)C(=O)N[C@@H](/C=C/C(=O)N1C(=O)C=C(OC)[C@H]1Cc1ccccc1)Cc1ccccc1)N(C)C`, the LC50 in the data set on Trypanosoma cruzi worked out at 537 nM. The Ratio in data set [2] worked out at 23.9 ×10³ /M/s. Besides, on Cruzipain, the IC50 came out at 37.1 nM. In data set [1], the CC50 at 72 h is over 10000 nM.

With `CC[C@H](C)[C@@H](C(=O)O[C@@H](CC(C)C)C(=O)N[C@@H](CC(C)C)C(=O)N[C@H](/C=C/C(=O)N1C(=O)C=C(OC)[C@H]1Cc1ccccc1)Cc1ccccc1)N(C)C`, the LC50 in the data set with Trypanosoma cruzi turned out to be 33.3 nM. Also, the Ratio in data set [2] came out at 1030 ×10³ /M/s. Also, the IC50 on Cruzipain came out at 1.07 nM. Besides, the CC50 at 72 h in data set [1] is over 10000 nM.

Consider `COC1=CC(=O)N(C(=O)/C=C/[C@H](C)NC(=O)[C@H](CC(C)C)NC(=O)[C@H](CC(C)C)OC(=O)[C@H](Cc2ccccc2)N(C)C)[C@H]1Cc1ccccc1`, for which the LC50 with Trypanosoma cruzi was 18.6 nM. Also, in data set [2], the Ratio is 3480 ×10³ /M/s. Also, the IC50 on Cruzipain was 0.73 nM. The CC50 at 72 h in data set [1] was over 10000 nM.

Turning to `CC[C@H](C)[C@@H](C(=O)O[C@@H](CC(C)C)C(=O)N[C@@H](CC(C)C)C(=O)N[C@@H](/C=C/C(=O)N1C(=O)C=C(OC)[C@@H]1Cc1ccccc1)Cc1ccccc1)N(C)C`, in the data set with Trypanosoma cruzi, the LC50 came to 1080 nM. For the same compound, the Ratio in data set [2] is 6.9 ×10³ /M/s. The IC50 at Cruzipain stood at 81 nM. Besides, the CC50 at 72 h in data set [1] is over 10000 nM.

As for `CC[C@H](C)[C@@H](C(=O)O[C@@H](CC(C)C)C(=O)N[C@@H](CC(C)C)C(=O)N[C@H](/C=C/C(=O)N1C(=O)C=C(OC)[C@@H]1Cc1ccccc1)Cc1ccccc1)N(C)C`, the LC50 in the data set on Trypanosoma cruzi was found to be 33.8 nM. In data set [2], the Ratio turned out to be 719 ×10³ /M/s. Moreover, the IC50 at Cruzipain came to 1.15 nM. Besides, in data set [1], the CC50 at 72 h is over 10000 nM.

As for `CC[C@H](C)[C@@H](C(=O)O[C@@H](CC(C)C)C(=O)N[C@@H](CC(C)C)C(=O)N[C@H](/C=C/C(=O)N1C(=O)C=C(OC)[C@@H]1CC(C)C)Cc1ccccc1)N(C)C`, the LC50 in the data set on Trypanosoma cruzi turned out to be 61.8 nM. Further, at Cruzipain, the IC50 amounted to 1.08 nM. In addition, in data set [1], the CC50 at 72 h is over 10000 nM.

Consider `COC1=CC(=O)N(C(=O)/C=C/[C@H](Cc2ccccc2)NC(=O)[C@H](CC(C)C)NC(=O)[C@H](CC(C)C)OC(=O)[C@H](Cc2ccccc2)N(C)C)[C@H]1C`, for which the LC50 with Trypanosoma cruzi stood at 60.3 nM. Besides, the Ratio in data set [2] was found to be 819 ×10³ /M/s. Besides, the IC50 on Cruzipain was found to be 1.2 nM. In addition, the CC50 at 72 h in data set [1] was over 10000 nM.

For `CC[C@H](C)[C@@H](C(=O)O[C@@H](CC(C)C)C(=O)N[C@@H](CC(C)C)C(=O)N[C@@H](C)/C=C/C(=O)N1C(=O)C=C(OC)[C@@H]1Cc1ccccc1)N(C)C`, in the data set with Trypanosoma cruzi, the LC50 came to 19.1 nM. The IC50 at Cruzipain was 0.76 nM. Besides, the CC50 at 72 h in data set [1] was over 10000 nM.

Take `COC1=CC(=O)N(C(=O)/C=C/[C@H](Cc2ccccc2)NC(=O)[C@H](CC(C)C)NC(=O)[C@H](CC(C)C)OC(=O)[C@H](Cc2ccccc2)N(C)C)[C@H]1Cc1ccccc1`: the LC50 with Trypanosoma cruzi is over 10000 nM. Besides, the Ratio in data set [2] is 1060 ×10³ /M/s. Moreover, the half-maximal inhibitory concentration (IC50) on Cruzipain was determined as 1.35 nM. In addition, in data set [1], the CC50 at 72 h was over 10000 nM.

Consider `COC1=CC(=O)N(C(=O)/C=C/[C@H](Cc2ccccc2)NC(=O)[C@H](CC(C)C)NC(=O)[C@H](CC(C)C)OC(=O)[C@H](Cc2ccccc2)N(C)C)[C@@H]1Cc1ccccc1`, for which the LC50 with Trypanosoma cruzi was over 10000 nM. Besides, the Ratio in data set [2] amounted to 1390 ×10³ /M/s. On Cruzipain, the IC50 is 3.69 nM. Further, the CC50 at 72 h in data set [1] is over 10000 nM.

In the case of `C#CCCCCOC1=CC(=O)N(C(=O)/C=C/[C@H](C)NC(=O)[C@H](CC(C)C)NC(=O)[C@H](CC(C)C)OC(=O)[C@H]([C@@H](C)CC)N(C)C)[C@@H]1C`, the LC50 in the data set with Trypanosoma cruzi came out at 17 nM. The half-inhibitory concentration (IC50) at Cruzipain is 0.47 nM. The CC50 at 72 h in data set [1] is over 10000 nM.

Turning to `CC[C@H](C)[C@@H](C(=O)O[C@@H](CC(C)C)C(=O)N[C@@H](CC(C)C)C(=O)N[C@@H](C)CCC(=O)N1C(=O)C=C(OC)[C@@H]1C)N(C)C`, the Activity in data set [3] came out at 75%.

As for `CC(C)CCNC(=O)[C@H](CC(C)C)NC(=O)[C@H]1O[C@@H]1C(=O)O`, in data set [4], the inhibition entry was “Active”.

On to `CC[C@H](C)[C@@H](C(=O)O[C@@H](CC(C)C)C(=O)N[C@@H](CC(C)C)C(=O)N[C@@H](C)/C=C/C(=O)N1C(=O)C=C(OC)[C@@H]1C)N(C)C` [GALLINAMIDE A], for which, in the data set on Trypanosoma cruzi, the LC50 turned out to be 14.7 nM. Further, the Activity in data set [5] came to 5%. For the same compound, the Ratio in data set [2] is 901 ×10³ /M/s. Also, at Cruzipain, the IC50 was determined as 0.26 nM. Further, in data set [1], the CC50 at 72 h is over 10000 nM. For the same compound, in data set [6], the inhibition entry is “Active”.

Source of the values: ChEMBL document CHEMBL4321814, “Design of Gallinamide A Analogs as Potent Inhibitors of the Cysteine Proteases Human Cathepsin L and Trypanosoma cruzi Cruzain” (J Med Chem, 2019).
